PMI act – phosphomannose isomerase (human) activation | purified human PMI, coupled resazurin fluorescence, 20 min; stronger effect = higher value; 1 = vehicle control, 0 substrate-free wells | activation factor at 20 µM | 190,000 tested, 0.005% active | AID 1214;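 active = activation factor of 2 or more at 20 µM, relative to plate controls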
Target sequence (P34949 whole entry, looked up): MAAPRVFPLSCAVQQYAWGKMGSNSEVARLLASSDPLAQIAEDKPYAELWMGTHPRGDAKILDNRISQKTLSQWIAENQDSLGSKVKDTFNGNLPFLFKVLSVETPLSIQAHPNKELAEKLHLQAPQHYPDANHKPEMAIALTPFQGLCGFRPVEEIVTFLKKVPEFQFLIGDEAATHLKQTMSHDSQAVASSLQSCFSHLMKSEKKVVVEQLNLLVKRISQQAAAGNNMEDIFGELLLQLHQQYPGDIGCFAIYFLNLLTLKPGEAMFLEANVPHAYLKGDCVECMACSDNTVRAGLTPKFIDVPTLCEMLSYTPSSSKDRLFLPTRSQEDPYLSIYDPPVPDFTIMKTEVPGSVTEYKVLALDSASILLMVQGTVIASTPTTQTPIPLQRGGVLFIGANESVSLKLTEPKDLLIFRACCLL
PMI act satM6P – increases human PMI activity with near-saturating mannose 6-phosphate; P34949; coupled PMI enzyme assay, resazurin fluorescence, 20 min; stronger effect = higher value; 1 = untreated enzyme, 0 = substrate-free blank; activation factor at 20 µM; 190,000 tested, 0.34% active;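 active = activation factor of 2 or more at 20 µM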
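Test system: Human PMI in coupled enzyme assay | Input: 15 ng/mL PMI | Medium: HEPES-buffered pH 7.4 with magnesium and detergent | Compound: One concentration, 20 µM, in 1% DMSO | Incubation: Enzyme reaction with compound 20 min at room temperature | Detection: Diaphorase-driven resazurin-to-resorufin fluorescence, excitation 544, emission 590 nm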
G6PDH counter – inhibits Leuconostoc G6PDH, flagging false hits in G6PDH-based assays; Purified L. mesenteroides G6PDH, diaphorase/resazurin coupled fluorescence, 45 min; inhibition, % at 5 µM; 200,000 tested, 0.12% active; in the data active = inhibition above about 50%
Diaph inh CS – diaphorase inhibition or chemical oxidation counter-screen; diaphorase resazurin-to-resorufin fluorescence, NADH, 16 min; bacterial (C. kluyveri) enzyme, not human; inhibition, % at 20 µM; 190,000 tested, 0.69% active;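 active = primary screen inhibition at 20 µM above a set limit, cut at about 50% in these data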;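 also: plate controls were DMSO with full reaction for no effect and wells lacking NADH for full effect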
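Test system: Clostridium kluyveri diaphorase enzyme / Quantity: diaphorase at 0.14 U/mL in enzyme working solution / Incubation: 16-min room-temperature incubation before reading / Benchmarks: NADH-free wells as positive control, DMSO-only neutral wells / Signal: resorufin fluorescence 544/590 nm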
ROMK primary – human ROMK K+ channel modulation, primary screen | P48048 | Tet-inducible ROMK, thallium flux fluorescence; actives lie on both sides | B-score at 10 µM | 130,000 tested, 2% active;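 active = signal ratio slope over the read window, or its plate-corrected B-score, at least 3 SD from the plate mean, either direction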;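 also: B-score of the F/F0 ratio slope over 7 to 12 s after thallium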
Diaphorase act – activates diaphorase or chemically reduces, flagging diaphorase assay artifacts; Diaphorase/resazurin coupled assay, resorufin fluorescence, 16 min; stronger effect = higher value; 1 = vehicle wells, 0 = NADH-free wells; activation factor at 20 µM; 190,000 tested, 0.005% active;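 active = diaphorase activity raised at least twofold by the compound at 20 µM; inactive = activation factor below 2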
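System – purified diaphorase enzyme from Clostridium kluyveri · Input – enzyme 0.07 U/mL final · Also added – final NADH 0.114 mM, resazurin 0.1 mM · Measured by – fluorescence of resorufin, 544 nm excitation, 590 nm emission · Timing – 16 min enzyme reaction, ambient temperature · Measure – resorufin increase flagging diaphorase activators or reducers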
ROMK hit retest – human ROMK channel modulation, retest confirmation. shares compounds with ROMK primary. ROMK thallium flux, fluorescence ratio; stronger effect = lower value. normalized thallium flux (F/F0 slope) at 10 µM. 3,000 tested, 54% active. AID 1917;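 active = Flux at 10 µM at least 3 SD below or above vehicle control mean in one or both replicates; inconclusive = no clear call, values can overlap the other calls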
* = called active by the depositor; ? = inconclusive; / = no result shown. Most compounds without a hit are left out; they make up all but 2.2% or so of the library.

SMILES | PMI act | PMI act satM6P | G6PDH counter | Diaph inh CS | ROMK primary | Diaphorase act | ROMK hit retest
Nc1nc(-c2cc(Cl)cc(Cl)c2OC(F)F)cs1 | 1 | 1 | 5 | 13 | -0.14 | 0.9 | /
O=c1c2ccccc2c(/C=N/c2nnc(Cc3ccccc3)s2)c(O)n1-c1ccc(Cl)cn1 | 1.3 | 1.5 | 7 | 37 | -4.3* | 0.6 | 0.06*
COC(=O)c1sccc1Oc1c(Cl)cccc1[N+](=O)[O-] | 0.9 | 0.9 | 2 | 19 | 0.74 | 0.8 | /
Cc1nc2ccccc2c(=O)n1NC(=O)C1CCC(C(C)(C)C)CC1 (centres undefined) | 1 | 0.9 | 4 | 4 | -0.44 | 1 | /
CCOc1ccc2nc(/N=C/c3c(C)[nH]n(-c4ccc(C)cc4)c3=O)sc2c1 | 1 | 1 | 4 | 9 | 0.26 | 0.9 | /
Cc1cccc(C)c1N=Cc1c(O)n(-c2nccs2)c(=O)c2ccccc12 | 0.9 | 1 | -10 | 18 | / | 0.8 | /
Cc1nc(CN(C)C(=O)c2cc(COc3ccc4ncccc4c3)on2)cs1 | 0.9 | 0.9 | 18 | 23 | -1.1 | 0.8 | /
NNC(=O)/C=C/c1ccc(Cl)cc1Cl | 1.3 | 1.3 | -2 | -10 | 2.3* | 1.1 | 0.076
CCc1nc2ccc(C(=O)NCc3ccccc3)cc2nc1CC | 0.8 | 0.5 | 17 | 30 | 0.67 | 0.7 | /
CCOC(=O)N1CCN(c2ccc(N3C(=O)CCCC3=O)cc2[N+](=O)[O-])CC1 | 1 | 1 | -1 | 7 | -0.28 | 0.9 | /
CCc1sc(C(=O)Nc2ccccc2N2CCOCC2)cc1C | 1 | 1 | 3 | 5 | -2.6* | 1 | 0.064*
Cc1ccc(Nc2nc(/N=C/NO)n[nH]2)cc1C | 1 | 1 | 4 | -3 | -0.27 | 1 | /
COc1ccccc1-c1cc(C(=O)N2CCN(c3ccccc3OC)CC2)no1 | 0.9 | 0.9 | 2 | 20 | 3.3* | 0.8 | 0.085
O=C1CC2C(=O)NCCN2C(=NC(=O)c2ccc(Cl)cc2)N1 (centres undefined) | 1 | 1.1 | -2 | 3 | 1.9 | 1 | /
O=C(CCN1C(=O)C2C3C=CC(C3)C2C1=O)N1CCN(c2ccc([N+](=O)[O-])cc2)CC1 (centres undefined) | 0.9 | 0.8 | 6 | 13 | -2.2 | 0.9 | 0.088
CCOc1ccccc1NC(=O)C(Sc1nnnn1C)c1ccccc1 (centres undefined) | 1 | 0.9 | 0 | 9 | -0.87 | 0.9 | /
O=C(NCc1ccccc1)c1ccc2c(=O)n(CC3CCCO3)c(=S)[nH]c2c1 (centres undefined) | 1 | 0.9 | -6 | 14 | / | 0.9 | /
CSCCC(NC(=O)c1ccc(C(C)(C)C)cc1)C(=O)O (centres undefined) | 1.1 | 1.1 | -1 | 8 | 0.079 | 0.9 | /
COc1ccccc1OCC(=O)N(Cc1nc(-c2ccccc2)no1)C1CCCCC1 | 0.8 | 0.8 | -8 | 22 | / | 0.8 | 0.079
Cc1nnc(SCc2cccc([N+](=O)[O-])c2)o1 | 1 | 1.1 | 10 | 5 | 0.25 | 0.9 | /
CCCCCCn1c2c(c(=N)c3c1CCC3)CCC2 | 0.8 | 0.9 | -2 | 17 | / | 0.8 | /
CCC(=O)Nc1ccc(C(=O)CN2CCC(C)CC2)cc1 | 1.5 | 1.5 | 8 | 5 | 2.4 | 0.9 | /
COc1cccc(CN2C(=O)c3cccc(N)c3C2=O)c1 | 1.1 | 1 | 4 | -2 | -2.1* | 1 | 0.057*
CC(C)(CN1CCN(C(c2ccccc2)c2ccccc2)CC1)NS(=O)(=O)c1ccccc1 | / | / | / | / | 0.39 | / | /
CCOc1ccc(C(=O)N/N=C/c2cc([N+](=O)[O-])cs2)cc1 | 1.1 | 1.1 | 0 | -2 | / | 1 | /
SMILES | PMI act | PMI act satM6P | G6PDH counter | Diaph inh CS | ROMK primary | Diaphorase act | ROMK hit retest
COc1ccccc1N1CCN(c2ccc(-c3ccccc3)nn2)CC1 | 1.1 | 1.4 | -51 | 8 | 2.5* | 0.9 | 0.079
COc1ccccc1-c1nn2c(-c3ccco3)nnc2s1 | 1.1 | 0.9 | 12 | 22 | -1.3 | 0.8 | 0.057*
CCOC(=O)N1CCC2(CC1)C(C#N)=C(N)Oc1n[nH]c(C)c12 | 1.1 | 1.1 | -1 | -6 | 0.99 | 1.1 | /
CC(=O)Nc1ccc(S(=O)(=O)NC2(C(F)(F)F)C(=O)Nc3c2c(=O)[nH]c(=O)n3Cc2ccco2)cc1 (centres undefined) | 1.1 | 1 | -2 | 2 | -0.27 | 1 | /
COc1ccc(C2N(C(=O)N3CCOCC3)CCN2S(=O)(=O)c2ccc(C)cc2)cc1 (centres undefined) | 0.9 | 1 | 0 | 18 | 1.9* | 0.8 | 0.083
Cc1c(-c2ccccc2)nc2ccccc2c1C(=O)OCC(=O)Nc1ncc(C(F)(F)F)cc1Cl | 0.9 | 0.8 | 0 | 34 | -0.36 | 0.7 | /
Cc1cc(-c2nn(-c3ccccc3F)cc2CN2CCN(c3ccncc3)CC2)c(C)s1 | 0.8 | 0.9 | 12 | -24 | -3.1* | 1.2 | 0.064*
O=C(O)CC1NC(=O)N(C2CCCCC2)C1=O (centres undefined) | 1.2 | 1.1 | 4 | -1 | -0.58 | 1 | /
OC(COCc1cccs1)CN1CCN(c2cccc(Cl)c2)CC1 (centres undefined) | 1.1 | 1.1 | -4 | 14 | -2.6* | 0.9 | 0.054*
C/C=C/c1c(F)c(F)c(Oc2ccc(C(=O)O)cc2)c(F)c1F | 1 | 1 | 5 | 12 | 3.8* | 0.9 | 0.09
COc1cc([N+](=O)[O-])ccc1N/C=C/C(=O)c1cccs1 | 0.9 | 1 | 0 | 12 | / | 0.9 | 0.053*
COc1ccc(C(=O)OCc2nc(N)nc(Nc3ccccc3C)n2)cc1OC | 0.9 | 0.8 | -3 | 9 | 0.54 | 0.9 | /
CCOCCCNC(=O)c1ccc2c(c1)OCO2 | 1 | 1 | 3 | 5 | / | 0.9 | /
CCOC(=O)c1cc2ccccc2n1CCN(CC)CC | 0.9 | 1 | 4 | 10 | 5* | 0.9 | ?
O=S1CCCSC1c1cccnc1 (centres undefined) | 0.9 | 0.9 | -7 | 17 | 0.057 | 0.8 | 0.076
COCCNc1ccc([N+](=O)[O-])cc1C(=O)Nc1cccc(C)n1 | 1 | 0.9 | -1 | 11 | -5.1* | 0.9 | 0.029*
CC12CC3(C)CC(C)(C1)CC(C(=O)NC(=S)NC(C)(C)C)(C2)C3 | 0.9 | 0.9 | 14 | 14 | 2.5* | 0.9 | ?
COc1cccc(-c2cc(C(=O)Nc3cccc(O)c3)no2)c1 | 0.9 | 0.9 | -2 | 23 | / | 0.8 | /
